Values after ≈ are worked out from the molar mass of the structure shown. Active and inactive are the calls of the source. The rule behind the calls is not given here.
What follows are compounds tested on HeLa (assay: Cytotoxicity against human HeLa cells after 72 hrs by MTT assay).
Type: functional, cell-based
Summary of the method: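 HeLa cells in log-phase growth, harvested with 0.01% trypsin, seeded at 3.0 × 10^3 cells/well and grown overnight at 37 °C in humidified 5% CO2. Six concentrations (100.00, 33.33, 11.11, 3.70, 1.23, 0.41 µg/mL) added in triplicate. After 72 h at 37 °C, MTT added for 3 h more, supernatant removed, DMSO added. Absorbance read at 550 nm against 690 nm reference. Doxorubicin positive control.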

Row | SMILES | IC50 | Activity
1 | O=C(CCCCCCC/C=C/c1ccc2c(c1)OCO2)N1CCCC1 | 2.67 µg/mL (≈ 7.77 µM) | –
2 | CCCCC/C=C/C=C/C(=O)NCCc1ccc(O)c(OC)c1 | – | inactive
3 | O=C(CCCCCC/C=C/c1ccc2c(c1)OCO2)N1CCCC1 | 17.9 µg/mL (≈ 54.5 µM) | –
4 | COc1cc(CCC(=O)n2cccc2)cc(OC)c1OC | – | inactive
5 | O=C(CC/C=C/CCCC/C=C/c1ccc2c(c1)OCO2)N1CCCC1 | 12.2 µg/mL (≈ 34.3 µM) | –
6 | O=C(/C=C/C=C\CC/C=C/c1ccc2c(c1)OCO2)N1CCCC1 | 7.42 µg/mL (≈ 22.8 µM) | –
7 | COc1cccc2c1C(=O)c1c(O)c3c(c(O)c1C2=O)C[C@@](O)(C(=O)CO)C[C@@H]3O[C@H]1C[C@H](N)[C@H](O)[C@H](C)O1 [DOXORUBICIN] | 0.163 µg/mL (≈ 0.3 µM) | –
8 | O=C(/C=C/C=C/CC/C=C/c1ccc2c(c1)OCO2)N1CCCC1 | 13.7 µg/mL (≈ 42.2 µM) | –
9 | CCCCC/C=C/C=C/C(=O)NCC[S+](C)[O-] (stereo not drawn) | – | inactive
10 | CCCCC/C=C/C=C/C=C/C(=O)N1CCCC1 | – | inactive
11 | COc1cc(CCC(=O)n2cccc2)cc(OC)c1O | – | inactive
12 | O=C(/C=C/C=C/CCCC/C=C/c1ccc2c(c1)OCO2)N1CCCC1 | 11.6 µg/mL (≈ 32.8 µM) | –
13 | O=C(/C=C/CCCC/C=C/c1ccc2c(c1)OCO2)N1CCCC1 [BRACHYAMIDE B] | 15 µg/mL (≈ 45.7 µM) | –

— ChEMBL document CHEMBL1667733, “Cytotoxic amide alkaloids from Piper boehmeriaefolium” (J Nat Prod, 2011)
